In ChEMBL document CHEMBL5058577, “EUbOPEN Chemogenomics Library 2 (Multiplex)” (2022):
Non-standard residues stand in square brackets, D forms with d. Residues, ends and D or L forms follow the SMILES beside them.

Test system: U2OS
Assay: Multiplex assay against U2OS
Assay type: toxicity, cell-based
Conditions: human
Method in brief: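 Tubulin, mitochondrial-mass and membrane-permeability phenotypes are per cents of healthy-nucleus cells. Cells were gated by CellPathfinder machine learning into Hoechst high-intensity objects or normal cells, normal cells into healthy, pyknosed or fragmented nuclei, and pyknosed cells into mitotic or apoptotic. Before that, live cells stained at seeding with Hoechst33342, BioTracker Green Microtubule Cytoskeleton Dye, MitoTracker Red and Annexin V Alexa Fluor 680 were imaged on a CQ1 microscope at 37°C and 5% CO2 after compound addition.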

[1] = 12 h, 1 µM, compound concentration 1 uM, replicate 1
[2] = 12 h, 1 µM, compound concentration 1 uM, replicate 2
[3] = 12 h, 10 µM, compound concentration 10 uM, replicate 1
[4] = 12 h, 10 µM, compound concentration 10 uM, replicate 2
[5] = 24 h, 1 µM, compound concentration 1 uM, replicate 1
[6] = 24 h, 1 µM, compound concentration 1 uM, replicate 2
[7] = 24 h, 10 µM, compound concentration 10 uM, replicate 1
[8] = 24 h, 10 µM, compound concentration 10 uM, replicate 2
[9] = 48 h, 1 µM, compound concentration 1 uM, replicate 1
[10] = 48 h, 1 µM, compound concentration 1 uM, replicate 2
[11] = 48 h, 10 µM, compound concentration 10 uM, replicate 1
[12] = 48 h, 10 µM, compound concentration 10 uM, replicate 2

SMILES: CC(C)C[C@@H]1NC(=O)[C@@H](C(C)C)NC(=O)[C@@H]2CCCN2C(=O)[C@@H](CC(=O)O)NC(=O)[C@@H](Cc2c[nH]c3ccccc23)NC1=O [BQ-123] (cyclo(L[dW][dD]P[dV]))
- Population Apoptotic (%) [1]: 77%
- Population Fragmented Nuclei (%) [1]: 20%
- Population Healthy Nuclei (%) [1]: 69%
- Population Hoechst High Intensity Objects (%) [1]: 0%
- Population Membrane Permeable-Phenotype (%) [1]: 1%
- Population Mitochondria Different-Phenotype (%) [1]: 1%
- Population Mitotic Cells (%) [1]: 22%
- Population Normal (%) [1]: 99%
- Population Pyknosed Nuclei (%) [1]: 9%
- Population Tubulin-Different-Phenotype (%) [1]: 0%
- Total Cell Count [1]: 228
- Population Apoptotic (%) [2]: 83%
- Population Fragmented Nuclei (%) [2]: 19%
- Population Healthy Nuclei (%) [2]: 75%
- Population Hoechst High Intensity Objects (%) [2]: 2%
- Population Membrane Permeable-Phenotype (%) [2]: 2%
- Population Mitochondria Different-Phenotype (%) [2]: 0%
- Population Mitotic Cells (%) [2]: 16%
- Population Normal (%) [2]: 97%
- Population Pyknosed Nuclei (%) [2]: 5%
- Population Tubulin-Different-Phenotype (%) [2]: 8%
- Total Cell Count [2]: 118
- Population Apoptotic (%) [3]: 78%
- Population Fragmented Nuclei (%) [3]: 29%
- Population Healthy Nuclei (%) [3]: 65%
- Population Hoechst High Intensity Objects (%) [3]: 2%
- Population Membrane Permeable-Phenotype (%) [3]: 8%
- Population Mitochondria Different-Phenotype (%) [3]: 1%
- Population Mitotic Cells (%) [3]: 21%
- Population Normal (%) [3]: 97%
- Population Pyknosed Nuclei (%) [3]: 4%
- Population Tubulin-Different-Phenotype (%) [3]: 3%
- Total Cell Count [3]: 294
- Population Apoptotic (%) [4]: 75%
- Population Fragmented Nuclei (%) [4]: 25%
- Population Healthy Nuclei (%) [4]: 70%
- Population Membrane Permeable-Phenotype (%) [4]: 7%
- Population Mitochondria Different-Phenotype (%) [4]: 4%
- Population Mitotic Cells (%) [4]: 25%
- Population Tubulin-Different-Phenotype (%) [4]: 2%
- Total Cell Count [4]: 99
- Population Apoptotic (%) [5]: 69%
- Population Fragmented Nuclei (%) [5]: 16%
- Population Healthy Nuclei (%) [5]: 75%
- Population Hoechst High Intensity Objects (%) [5]: 0%
- Population Membrane Permeable-Phenotype (%) [5]: 2%
- Population Mitochondria Different-Phenotype (%) [5]: 1%
- Population Mitotic Cells (%) [5]: 30%
- Population Normal (%) [5]: 99%
- Population Pyknosed Nuclei (%) [5]: 8%
- Population Tubulin-Different-Phenotype (%) [5]: 1%
- Total Cell Count [5]: 279
- Population Apoptotic (%) [6]: 85%
- Population Fragmented Nuclei (%) [6]: 11%
- Population Healthy Nuclei (%) [6]: 77%
- Population Membrane Permeable-Phenotype (%) [6]: 6%
- Population Mitochondria Different-Phenotype (%) [6]: 0%
- Population Mitotic Cells (%) [6]: 14%
- Population Pyknosed Nuclei (%) [6]: 10%
- Population Tubulin-Different-Phenotype (%) [6]: 3%
- Total Cell Count [6]: 137
- Population Apoptotic (%) [7]: 92%
- Population Fragmented Nuclei (%) [7]: 24%
- Population Healthy Nuclei (%) [7]: 67%
- Population Hoechst High Intensity Objects (%) [7]: 2%
- Population Membrane Permeable-Phenotype (%) [7]: 8%
- Population Mitochondria Different-Phenotype (%) [7]: 2%
- Population Mitotic Cells (%) [7]: 8%
- Population Normal (%) [7]: 97%
- Population Pyknosed Nuclei (%) [7]: 7%
- Population Tubulin-Different-Phenotype (%) [7]: 4%
- Total Cell Count [7]: 338
- Population Apoptotic (%) [8]: 100%
- Population Healthy Nuclei (%) [8]: 74%
- Population Hoechst High Intensity Objects (%) [8]: 0%
- Population Membrane Permeable-Phenotype (%) [8]: 6%
- Population Mitochondria Different-Phenotype (%) [8]: 8%
- Population Mitotic Cells (%) [8]: 0%
- Population Normal (%) [8]: 99%
- Population Pyknosed Nuclei (%) [8]: 1%
- Total Cell Count [8]: 113
- Population Apoptotic (%) [9]: 77%
- Population Fragmented Nuclei (%) [9]: 14%
- Population Healthy Nuclei (%) [9]: 79%
- Population Hoechst High Intensity Objects (%) [9]: 1%
- Population Membrane Permeable-Phenotype (%) [9]: 3%
- Population Mitochondria Different-Phenotype (%) [9]: 1%
- Population Mitotic Cells (%) [9]: 22%
- Population Normal (%) [9]: 98%
- Population Pyknosed Nuclei (%) [9]: 5%
- Population Tubulin-Different-Phenotype (%) [9]: 3%
- Total Cell Count [9]: 407
- Population Apoptotic (%) [10]: 100%
- Population Fragmented Nuclei (%) [10]: 18%
- Population Healthy Nuclei (%) [10]: 70%
- Population Mitochondria Different-Phenotype (%) [10]: 3%
- Population Mitotic Cells (%) [10]: 0%
- Population Pyknosed Nuclei (%) [10]: 10%
- Population Tubulin-Different-Phenotype (%) [10]: 2%
- Total Cell Count [10]: 226
- Population Apoptotic (%) [11]: 94%
- Population Fragmented Nuclei (%) [11]: 19%
- Population Healthy Nuclei (%) [11]: 70%
- Population Hoechst High Intensity Objects (%) [11]: 1%
- Population Membrane Permeable-Phenotype (%) [11]: 5%
- Population Mitochondria Different-Phenotype (%) [11]: 2%
- Population Mitotic Cells (%) [11]: 5%
- Population Normal (%) [11]: 98%
- Population Pyknosed Nuclei (%) [11]: 9%
- Population Tubulin-Different-Phenotype (%) [11]: 3%
- Total Cell Count [11]: 435
- Population Apoptotic (%) [12]: 81%
- Population Fragmented Nuclei (%) [12]: 20%
- Population Healthy Nuclei (%) [12]: 66%
- Population Mitochondria Different-Phenotype (%) [12]: 6%
- Population Mitotic Cells (%) [12]: 18%
- Population Pyknosed Nuclei (%) [12]: 12%
- Population Tubulin-Different-Phenotype (%) [12]: 2%
- Total Cell Count [12]: 131
